Assay outcomes from PubChem.
Apaf-1 act: activates human Apaf-1 apoptosome | O14727 | Apaf-1 apoptosome caspase-3 activation, DEVD-Rh110 fluorescence; hits give low values | activity change, negative = activation, % at 20 µM | hit rate 0.31% among 330,000;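 active = activity change at or below -40% at 20 µM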
Target sequence (O14727 whole entry, looked up): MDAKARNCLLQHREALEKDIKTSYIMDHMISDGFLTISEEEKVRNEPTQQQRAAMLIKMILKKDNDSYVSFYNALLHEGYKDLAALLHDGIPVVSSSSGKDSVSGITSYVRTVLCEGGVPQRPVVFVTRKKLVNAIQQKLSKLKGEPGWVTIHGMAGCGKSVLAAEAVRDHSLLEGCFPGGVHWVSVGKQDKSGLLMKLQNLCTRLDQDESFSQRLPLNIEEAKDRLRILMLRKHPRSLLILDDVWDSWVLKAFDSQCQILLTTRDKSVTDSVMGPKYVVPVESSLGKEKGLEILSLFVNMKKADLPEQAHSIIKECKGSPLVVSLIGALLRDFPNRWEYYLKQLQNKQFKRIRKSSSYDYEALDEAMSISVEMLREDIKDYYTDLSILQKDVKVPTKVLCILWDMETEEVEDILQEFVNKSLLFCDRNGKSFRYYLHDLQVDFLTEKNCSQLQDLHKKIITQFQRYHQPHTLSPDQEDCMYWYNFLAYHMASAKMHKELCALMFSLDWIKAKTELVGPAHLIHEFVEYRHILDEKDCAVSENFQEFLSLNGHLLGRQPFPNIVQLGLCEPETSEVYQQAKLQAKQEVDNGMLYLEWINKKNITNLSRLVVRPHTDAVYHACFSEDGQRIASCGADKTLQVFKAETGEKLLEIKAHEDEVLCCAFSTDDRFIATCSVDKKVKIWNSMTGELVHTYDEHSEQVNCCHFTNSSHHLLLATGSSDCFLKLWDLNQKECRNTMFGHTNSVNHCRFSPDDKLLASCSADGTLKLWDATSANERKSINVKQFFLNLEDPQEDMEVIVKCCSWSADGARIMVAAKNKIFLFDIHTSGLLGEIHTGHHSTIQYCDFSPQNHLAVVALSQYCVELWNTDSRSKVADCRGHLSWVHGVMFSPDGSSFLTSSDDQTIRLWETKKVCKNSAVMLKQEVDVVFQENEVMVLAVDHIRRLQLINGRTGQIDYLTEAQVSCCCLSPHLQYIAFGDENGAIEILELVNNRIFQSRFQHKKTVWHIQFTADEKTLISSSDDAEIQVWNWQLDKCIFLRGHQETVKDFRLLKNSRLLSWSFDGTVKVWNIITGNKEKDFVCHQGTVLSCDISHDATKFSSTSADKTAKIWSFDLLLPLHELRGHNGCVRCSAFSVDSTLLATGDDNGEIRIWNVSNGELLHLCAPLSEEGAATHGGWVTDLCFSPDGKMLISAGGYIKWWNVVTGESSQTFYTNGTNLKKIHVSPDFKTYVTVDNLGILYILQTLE
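System: Reconstituted apoptosome of Apaf-1, cytochrome c, caspase-9, procaspase-3 | Reagent: dATP, cytochrome c, and (Z-DEVD)2-Rh110 caspase-3 substrate | Times: 30 min compound preincubation and 50 min reaction, both room temperature | Detection: Caspase-3-released Rh110 fluorescence, 540 nm emission, 480 nm excitation | Measure: Caspase-3 activity via Apaf-1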
Rh110 act interf: counter-screen for Apaf-1 activators: fluorescence interference; AID 504616; 980 tested, under 10 active; shares compounds with Apaf-1 act; Rh110 fluorescence interference, quenched caspase reaction, Ex480/Em540; fluorescence interference (activity change), % at 20 µM, hits read low;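 active = mean activity change at or below -40% when tested at 20 µM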
Apaf-1 act conf2: confirmation of human Apaf-1 activators; hit rate 5% among 980; shares compounds with Apaf-1 act; reconstituted apoptosome caspase-3 activity, DEVD-Rh110 fluorescence; hits give low values; activity change, negative = activation, % at 20 µM;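 active = mean activity change at or below -40%, meaning activation of 40% or more, at 20 µM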
Fluor interf act: shows fluorescence interference in the Apaf-1 activator assay format; shares compounds with Apaf-1 act; fluorescence interference counterscreen; EC50, µM; 55 tested, under 10 active; AID 588592; call rule not given here
A number is an active result; - = inactive; . = not tested or not shown. The list is a sample of the results.

SMILES | Apaf-1 act | Rh110 act interf | Apaf-1 act conf2 | others
Cc1[nH]c2ccccc2c1C(C#N)(C#N)C1C(=O)c2ccccc2C1=O | - | . | .
CC(=O)c1ccc(NC(=O)CC2Nc3cccc4cccc(c34)NC2=O)cc1 (stereo not given) | - | . | .
Cc1ccc(NC(=O)CN(C)C(=O)c2ccc3[nH]c4c(c3c2)CC(C)CC4)cc1 (stereo not given) | - | . | .
COc1ccc(OC)c(NC(=O)CS(=O)(=O)Cc2nc(-c3ccccc3C)oc2C)c1 | -50 | - | -
CCCCn1c(N)c(N(CC)C(=O)CN2C(=O)NC(C)(c3ccccc3)C2=O)c(=O)[nH]c1=O (stereo not given) | -441 | - | -
O=C(OCc1nnc(-c2ccccc2)o1)c1ccc([N+](=O)[O-])s1 | - | . | .
C#CCOCCOCCOCCNc1nc(N2CCN(C(=O)CCCCCCCCCCNC(=O)[C@H](CO)n3cc(CCCSC)nn3)CC2)nc(N2CCN(C(=O)CCCCCCCCCCNC(=O)[C@H](CCCCN)n3cc(CCO)nn3)CC2)n1 | - | . | .
COc1ccc(S(=O)(=O)Nc2ccc(S(=O)(=O)N3CCOCC3)cc2)cc1 | -63.9 | - | -
C[C@H](CO)N1C[C@H](C)[C@@H](CN(C)Cc2ccc(Oc3ccccc3)cc2)Oc2c(NC(=O)C3CC3)cccc2C1=O | - | . | .
COc1ccc(NC(=O)CN2CCC(C)CC2)cc1 | -52 | - | -
CCOC(=O)c1cc(C#N)c(N2CCN(c3ccccn3)CC2)nc1-c1ccccc1 | -443 | - | -
C#CCOCCOCCOCCNc1nc(N2CCN(C(=O)[C@H](CCCCN)n3cc([C@@H](N)CC(N)=O)nn3)CC2)nc(N2CCN(C(=O)[C@H](CCCCN)n3cc([C@@H](N)CC(N)=O)nn3)CC2)n1 | - | . | .
CC(=O)c1ccc(NC(=O)c2ccc3nc(-c4ccco4)c(-c4ccco4)nc3c2)cc1 | - | . | .
Cc1ccc(-n2nc3ccc(N)cc3n2)cc1C | - | . | .
Cc1[nH]n(-c2ccccc2)c(=O)c1N=Nc1nccs1 | - | . | .
CCOc1ccc2nc3cc(NCc4ccc(OC)cc4)ccc3c(N)c2c1 | - | . | .
O=c1[nH]c(Nc2ccccc2)cc2cc(Br)ccc12 | - | . | .
c1ccc2c(C[C@@H]3CNCCN3CCCCC3CCCCC3)cccc2c1 | - | . | .
C=CC(=C)CC(NC)c1ccccc1 (stereo not given) | -48 | - | -
CC1=[N+](C)c2ccc3ccccc3c2C1(C)C | - | . | .
CCCCCc1ccc(OCCCC[n+]2cccc(C)c2)c(CCCCC)c1 | - | . | .
CC(=O)O[C@]1(C(C)=O)CC[C@H]2[C@@H]3C[C@H](C)C4=CC(=O)CC[C@]4(C)[C@H]3CC[C@@]21C | - | . | .
Nc1cc(N2CCCC2)c(Cl)cc1[N+](=O)[O-] | - | . | .
COc1ccccc1-c1ccc(=O)n(CC(=O)NCC2CCCO2)n1 (stereo not given) | -50 | - | -
CCOC(=O)c1cnn(-c2c(Cc3ccccc3)c(C)nc3c(-c4ccccc4)c(C)nn23)c1N | - | . | .
SMILES | Apaf-1 act | Rh110 act interf | Apaf-1 act conf2 | others
O=C(Cn1nnc(-c2ccccc2)n1)N/N=C/c1cc([N+](=O)[O-])ccc1O | -57 | - | -
CSc1nc(NC(C)(C)C)nc(Oc2ccc(=O)n(C)n2)n1 | -55 | - | -
CCC[C@@H](CN1CCC[C@H]1CN1C(N)=NC[C@H]1CC(C)C)N1C[C@@H]([C@H](C)CC)N(CCc2ccc(Cl)c(Cl)c2)C1=N | - | . | .
CCCCCCSc1ccc(-c2nc3cc(C)ccn3c2NC2CCCCC2)cc1 | - | . | .
COC(=O)C1=C(C)N(Cc2ccccc2)C(=NCc2ccc(OC)cc2)N[C@H]1c1cccc(F)c1 | - | . | .
c1ccc(CNc2nc(NCc3ccccc3)c3ccccc3n2)cc1 | - | . | .
CCC1(c2ccccc2)NC(=O)N(CC(=O)Nc2cc(Cl)ccc2N2CCN(C)CC2)C1=O (stereo not given) | - | . | .
CC(C)NC(=O)C1CCN(S(=O)(=O)c2ccc(N3CCCC3=O)cc2)CC1 | -332 | - | -
O=C(CNc1cccc2ccccc12)N/N=C/c1ccccn1 | - | . | .
Cc1cccc(NC(=O)NCc2ccc3c(c2)cc(C)n3C)c1 | - | . | .
N#C[C@@H]1[C@@H]2C(=O)N(c3ccc4c(c3)OCCO4)C(=O)[C@@H]2C2c3ccccc3C=CN21 (stereo not given in full) | - | . | .
NC(CO)C(=O)NNCc1ccc(O)c(O)c1O (stereo not given) | - | . | .
COc1ccc(-c2cn(Cc3ccc4ccccc4c3)nn2)cc1 | -123 | - | -
CC1=NN(c2ccc(C)cc2C)C(=O)C1C(c1ccccc1O)C1C(=O)N(c2ccc(C)cc2C)N=C1C (stereo not given) | - | . | .
C#CCOCCOCCOCCNc1nc(N2CCN(C(=O)CCCCCCCCCCNC(=O)[C@H](CCCCN)n3cc(C)nn3)CC2)nc(N2CCN(C(=O)CCCCCCCCCCNC(=O)[C@H](CCCCN)n3cc(CCCC(=O)O)nn3)CC2)n1 | - | . | .
O=C(Cn1c(-c2ccccn2)nc2ccccc21)N/N=C/c1ccccn1 | -44 | - | -
CNC(=S)NNC(=O)c1sccc1OCc1cccc(C(F)(F)F)c1 | -190 | - | -
Nc1cc2nc3ccccc3oc-2cc1=O | - | . | .
OCCN1CCN(CCCN2c3ccccc3Sc3ccc(Cl)cc32)CC1 | - | . | .
N#Cc1nc(-c2ccco2)oc1N1CCc2ccccc2C1 | - | . | .
COC(=O)CCC(=O)OC1(C)C(=O)C=C2C=C(C3CC3)N(CCCCO)C=C2C1=O (stereo not given) | - | . | .
CCN(CC(=O)Nc1ccc(NC(C)=O)cc1)C(=O)c1ccccc1Sc1ccccc1C#N | - | . | .
COc1ccc(NC(=O)[C@@H](NC(=O)N2C[C@H]3C[C@@H](C2)c2cccc(=O)n2C3)C(C)C)cc1OC | - | . | .
CC1(C)CC(=O)C(C=Nc2ccc(O)c(N=CC3=C(O)CC(C)(C)CC3=O)c2)=C(O)C1 | - | . | .
CCOC(=O)CSc1nc2cc(C(=O)NCc3ccco3)ccc2c(=O)n1-c1ccc(F)cc1 | -105 | - | -
SMILES | Apaf-1 act | Rh110 act interf | Apaf-1 act conf2 | others
Cc1ccc(CNc2ccc(O)cc2)cc1 | - | . | .
O=C(CCn1c2c(c3ccccc31)CCCC2)NNC(=O)c1ccc([N+](=O)[O-])cc1 | - | . | .
O=C(c1ccc(F)cc1)[C@@H]1[C@@H](C(=O)c2ccccc2)[C@@]2(C(=O)Nc3ccccc32)[C@H]2c3ccccc3C=CN12 | - | . | .
CC(=O)OCC(=O)[C@@]1(O)CC[C@H]2[C@@H]3CCC4=CC(=O)CC[C@]4(C)[C@H]3[C@@H](O)C[C@@]21C | - | . | .
O/C=c1\ccc2cccc3nc(C(F)(F)F)nc1c23 | - | . | .
Cc1ccc(-n2ccnc2SCC(=O)O)c(C)c1 | -478 | - | -
O=C(NNC(=S)Nc1ccc(Cl)cc1)c1ccccc1 | -66 | - | -
CC(C)n1cnc2c(N(C)c3ccccc3)nc(N(CCN(C)C)Cc3ccccc3)nc21 | - | . | .
N=C1CCC(=N)c2c1c(O)c1ccccc1c2O | - | . | .
C/C(=C\C(=S)Nc1ccccc1)Nc1cccc2ccccc12 | - | . | .
CCc1cccc(NC(=S)Nc2cccc3ccccc23)c1 | - | . | .
CCOC(=O)C(NC(=O)c1ccccc1Cl)(Nc1ccc(C(F)(F)F)cc1)C(F)(F)F (stereo not given) | -406 | - | -
COc1ccc(/C=C2/C(=O)N(c3ccccc3)N=C2C)cc1 | - | . | .
C#CCOCCOCCOCCNc1nc(N2CCN(C(=O)[C@H]([C@@H](C)CC)n3cc([C@@H](N)Cc4ccc(O)cc4)nn3)CC2)nc(N2CCN(C(=O)[C@H](Cc3cc4ccccc4[nH]3)n3cc([C@@H](N)CC(C)C)nn3)CC2)n1 | - | . | .
CCN(CC)C(=O)Cn1cc(S(=O)(=O)CC(=O)N2CCOCC2)c2ccccc21 | -56 | - | -
CC(CNc1ccccc1O)C(=O)O (stereo not given) | -165 | - | -81 | Fluor interf act=-
